Test results reported in ChEMBL document CHEMBL3272092, “Synthesis and antihypertensive activity of 5-thio-2-pyridinecarboxylic acid derivatives” (J Med Chem, 1978).

Assays:
Rattus norvegicus [1] = test: Antihypertensive activity in spontaneous hypertensive rat model assessed as decrease in blood pressure at 100 mg/kg, po administered for 2 to 4 days measured on day 2 to day 4; assay type: functional
Procedure, shortened: (§1)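 SHR, 4–6 per drug, were dosed daily by gavage for 2 or 4 consecutive days in 3% cornstarch, 5% PEG-400 and 1 drop Tween 80 per mL. After 1 h acclimation, systolic pressure was read by tail-cuff (inflated to 250 mmHg, then lowered; pulse reemergence), at least three readings, at 1, 2, 3 and 24 h post-dose. The peak fall is scored: +, <20 mm up to >80 mm.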

Rattus norvegicus [2] = test: Antihypertensive activity in spontaneous hypertensive rat model assessed as decrease in blood pressure at 200 mg/kg, po administered for 2 to 4 days measured on day 2 to day 4; assay type: functional; procedure, shortened: as §1
Rattus norvegicus [3] = test: Toxicity in spontaneous hypertensive rat model assessed as bradycardia at 200 mg/kg, po administered for 2 to 4 days; assay type: organism-based; parameters: dose 200 mg/kg, route oral; conditions: in vivo
Procedure, shortened: (§2)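 Heart rate in SHR was counted from tail-cuff pressure pulses after 1 h acclimation. Rats (4–6 per drug) were gavaged daily for 2 or 4 days at 100 mg/kg (sometimes 200 mg/kg) in 3% cornstarch, 5% PEG-400 and 1 drop Tween 80 per mL. Recordings were at 1, 2, 3 and 24 h after each dose.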

Canis familiaris [4] = test: Antihypertensive activity in unanesthetized renal hypertensive Mongrel dog model assessed as change in mean blood pressure at 30 mg/kg, po qd measured on day 1; assay type: functional, Canis lupus familiaris
Procedure, shortened: (§3)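 Unanesthetized renal hypertensive dogs. Arterial pressure was recorded via a hypodermic needle and polyethylene tubing to a pressure transducer. Drug was given orally once daily as solid in a gelatin capsule. Pressure was determined 1.5, 3, 6 and 24 h after each dose, and the maximum change over each daily monitored session is reported.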

Canis familiaris [5] = test: Antihypertensive activity in unanesthetized renal hypertensive Mongrel dog model assessed as change in mean blood pressure at 30 mg/kg, po qd measured on day 2; assay type: functional, Canis lupus familiaris; procedure, shortened: as §3
Canis familiaris [6] = test: Antihypertensive activity in unanesthetized renal hypertensive Mongrel dog model assessed as change in mean blood pressure at 30 mg/kg, po qd measured on day 3; assay type: functional, Canis lupus familiaris; procedure, shortened: as §3
Canis familiaris [7] = test: Toxicity in unanesthetized renal hypertensive Mongrel dog model assessed as change in heart rate at 30 mg/kg, po qd measured on day 1; assay type: organism-based, Canis lupus familiaris; parameters: dose 30 mg/kg, route oral; conditions: in vivo
Procedure, shortened: (§4)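 Heart rate in unanesthetized renal hypertensive dogs was counted manually from the transducer-recorded arterial pressure trace. Oral dosing was once daily as solid in a gelatin capsule. Readings were at 1.5, 3, 6 and 24 h post-dose, and the maximum change per daily session is reported.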

Canis familiaris [8] = test: Toxicity in unanesthetized renal hypertensive Mongrel dog model assessed as change in heart rate at 30 mg/kg, po qd measured on day 2; assay type: organism-based, Canis lupus familiaris; parameters: dose 30 mg/kg, route oral; conditions: in vivo; procedure, shortened: as §4
Canis familiaris [9] = test: Toxicity in unanesthetized renal hypertensive Mongrel dog model assessed as change in heart rate at 30 mg/kg, po qd measured on day 3; assay type: organism-based, Canis lupus familiaris; parameters: dose 30 mg/kg, route oral; conditions: in vivo; procedure, shortened: as §4
Squirrel monkey [10] = test: Antihypertensive activity in normotensive squirrel monkey model assessed as decrease in systolic blood pressure at 100 mg/kg, po qd measured on day 2 by sphygmomanometry; assay type: functional, Saimiri sciureus, Artery
Procedure, shortened: (§5)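 Restrained squirrel monkeys of either sex with tails warmed by infrared lamp. Systolic pressure was measured indirectly with a tail-base occlusion cuff and pulse transducer. Doses were given daily by gavage as a suspension in 3% cornstarch, 5% PEG-400 and 1 drop Tween 80 per 10 mL. Readings were taken 1.5, 3, 5 and 24 h post-dose. Values are the peak change after each dose, analysed by paired t test.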

Squirrel monkey [11] = test: Antihypertensive activity in normotensive squirrel monkey model assessed as decrease in systolic blood pressure at 100 mg/kg, po qd measured on day 1 by sphygmomanometry; assay type: functional, Saimiri sciureus, Artery; procedure, shortened: as §5
Squirrel monkey [12] = test: Antihypertensive activity in normotensive squirrel monkey model assessed as decrease in systolic blood pressure at 100 mg/kg, po qd measured on day 3 by sphygmomanometry; assay type: functional, Saimiri sciureus, Artery; procedure, shortened: as §5
Squirrel monkey [13] = test: Toxicity in normotensive squirrel monkey model assessed as change in heart rate at 100 mg/kg, po qd measured on day 2; assay type: organism-based, Saimiri sciureus; parameters: dose 100 mg/kg, route oral; conditions: in vivo
Procedure, shortened: (§6)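 Heart rate in restrained, tail-warmed squirrel monkeys was counted manually from the tail-cuff pressure record. Daily gavage used a suspension in 3% cornstarch, 5% PEG-400 and 1 drop Tween 80 per 10 mL. Monitoring was at 1.5, 3, 5 and 24 h after each dose, and the peak change per administration is reported. Paired t test.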

Squirrel monkey [14] = test: Toxicity in normotensive squirrel monkey model assessed as change in heart rate at 100 mg/kg, po qd measured on day 1; assay type: organism-based, Saimiri sciureus; parameters: dose 100 mg/kg, route oral; conditions: in vivo; procedure, shortened: as §6
Squirrel monkey [15] = test: Toxicity in normotensive squirrel monkey model assessed as change in heart rate at 100 mg/kg, po qd measured on day 3; assay type: organism-based, Saimiri sciureus; parameters: dose 100 mg/kg, route oral; conditions: in vivo; procedure, shortened: as §6
Squirrel monkey [16] = test: Toxicity in normotensive squirrel monkey model at 100 mg/kg, po qd measured on day 3; assay type: organism-based, Saimiri sciureus; parameters: dose 100 mg/kg, route oral; conditions: in vivo
Canis familiaris [17] = test: Toxicity in unanesthetized renal hypertensive Mongrel dog model assessed as emesis at 30 mg/kg, po qd measured on day 1 to 4; assay type: organism-based, Canis lupus familiaris; parameters: dose 30 mg/kg, route oral; conditions: in vivo
Rattus norvegicus [18] = test: Toxicity in spontaneous hypertensive rat model assessed as bradycardia at 100 to 200 mg/kg, po administered for 2 to 4 days; assay type: organism-based; parameters: route oral; conditions: in vivo; procedure, shortened: as §2
Canis familiaris [19] = test: Antihypertensive activity in unanesthetized renal hypertensive Mongrel dog model assessed as change in mean blood pressure at 100 mg/kg, po qd measured on day 1; assay type: functional, Canis lupus familiaris; procedure, shortened: as §3
Canis familiaris [20] = test: Antihypertensive activity in unanesthetized renal hypertensive Mongrel dog model assessed as change in mean blood pressure at 100 mg/kg, po qd measured on day 2; assay type: functional, Canis lupus familiaris; procedure, shortened: as §3
Canis familiaris [21] = test: Toxicity in unanesthetized renal hypertensive Mongrel dog model assessed as change in heart rate at 100 mg/kg, po qd measured on day 1; assay type: organism-based, Canis lupus familiaris; parameters: dose 100 mg/kg, route oral; conditions: in vivo; procedure, shortened: as §4
Canis familiaris [22] = test: Toxicity in unanesthetized renal hypertensive Mongrel dog model assessed as change in heart rate at 100 mg/kg, po qd measured on day 2; assay type: organism-based, Canis lupus familiaris; parameters: dose 100 mg/kg, route oral; conditions: in vivo; procedure, shortened: as §4
Squirrel monkey [23] = test: Antihypertensive activity in normotensive squirrel monkey model assessed as decrease in systolic blood pressure at 100 mg/kg, po qd measured on day 4 by sphygmomanometry; assay type: functional, Saimiri sciureus, Artery; procedure, shortened: as §5
Squirrel monkey [24] = test: Toxicity in normotensive squirrel monkey model assessed as change in heart rate at 100 mg/kg, po qd measured on day 4; assay type: organism-based, Saimiri sciureus; parameters: dose 100 mg/kg, route oral; conditions: in vivo; procedure, shortened: as §6
Canis familiaris [25] = test: Toxicity in unanesthetized renal hypertensive Mongrel dog model assessed as emesis at 100 mg/kg, po qd measured on day 1 to 4; assay type: organism-based, Canis lupus familiaris; parameters: dose 100 mg/kg, route oral; conditions: in vivo
Rattus norvegicus [26] = test: Toxicity in spontaneous hypertensive rat model at 100 mg/kg, po administered for 2 to 4 days; assay type: organism-based; parameters: dose 100 mg/kg, route oral; conditions: in vivo

`O=C(O)c1ccc(Sc2cccc(Cl)c2)cn1` showed an Activity (Rattus norvegicus [1]) of over 20 mmHg.
`CCCC(Sc1ccc(C(=O)O)nc1)c1cccc(C(F)(F)F)c1` (centres undefined) gave an Activity (Rattus norvegicus [1]) of over 20 mmHg.
In the case of `O=C(O)c1ccc(SCc2ccccc2Cl)cn1`, the Activity (Rattus norvegicus [1]) is reported as under 20 mmHg.
`CC(Sc1ccc(C(=O)O)nc1)c1cccc(Cl)c1` (centres undefined) gave an Activity (Rattus norvegicus [1]) of under 20 mmHg.
Molecule `O=C([O-])c1ccc(SCc2cccc(Br)c2)cn1.[Na+]` has an Activity (Rattus norvegicus [1]) of over 60 mmHg.
For `O=C(O)c1ccc(SCc2cccc(Cl)c2)cn1`, the Activity (Rattus norvegicus [1]) was over 40 mmHg.
`O=C(O)c1ccc(SCc2cccc(C(F)(F)F)c2)cn1` was tested, and the Activity (Rattus norvegicus [1]) was over 40 mmHg, the Activity (Rattus norvegicus [2]) was over 80 mmHg and the Activity (Rattus norvegicus [3]) was “Toxic”. The Activity (Canis familiaris [4]) was 12 mmHg, the Activity (Canis familiaris [5]) was 22 mmHg and the Activity (Canis familiaris [6]) was 24 mmHg. The Activity (Canis familiaris [7]) was 5 bpm, the Activity (Canis familiaris [8]) was 9 bpm and the Activity (Canis familiaris [9]) was -12 bpm. For the same molecule, the Activity (Squirrel monkey [10]) was -25 mmHg, the Activity (Squirrel monkey [11]) was -27 mmHg and the Activity (Squirrel monkey [12]) was -25 mmHg. The Activity (Squirrel monkey [13]) was -26 bpm, the Activity (Squirrel monkey [14]) was -40 bpm and the Activity (Squirrel monkey [15]) was -20 bpm. The Activity (Squirrel monkey [16]) was “Toxic” and the Activity (Canis familiaris [17]) was “Non-toxic”.
Molecule `O=C(O)c1ccc([S+]([O-])Cc2ccc(Cl)cc2)cn1` (centres undefined) has an Activity (Rattus norvegicus [1]) of over 20 mmHg.
In the case of `O=C(O)c1ccc([S+]([O-])Cc2cccc(C(F)(F)F)c2)cn1` (centres undefined), the Activity (Rattus norvegicus [1]) is reported as over 40 mmHg, the Activity (Rattus norvegicus [2]) is reported as over 60 mmHg and the Activity (Rattus norvegicus [18]) is reported as “Toxic”. It also gave an Activity (Canis familiaris [19]) of -7 mmHg, an Activity (Canis familiaris [20]) of -10 mmHg and an Activity (Canis familiaris [21]) of 10 bpm. The Activity (Canis familiaris [22]) was 2 bpm, the Activity (Squirrel monkey [10]) was -29 mmHg and the Activity (Squirrel monkey [11]) was -30 mmHg. The Activity (Squirrel monkey [12]) was -19 mmHg, the Activity (Squirrel monkey [23]) was -19 mmHg and the Activity (Squirrel monkey [13]) was -83 bpm. It also gave an Activity (Squirrel monkey [14]) of -43 bpm, an Activity (Squirrel monkey [15]) of -73 bpm and an Activity (Squirrel monkey [24]) of -33 bpm. The Activity (Canis familiaris [25]) was “Non-toxic”.
For `O=C(O)c1ccc(SCCc2ccccc2)cn1`, the Activity (Rattus norvegicus [26]) was “Toxic”.
Molecule `O=C(O)c1ccc([S+]([O-])c2ccc(Cl)cc2)cn1` (centres undefined) has an Activity (Rattus norvegicus [1]) of under 20 mmHg.
With `O=C([O-])c1ccc(SCc2ccc(Br)cc2)cn1.[Na+]` the Activity (Rattus norvegicus [1]) was over 40 mmHg.
With `O=C([O-])c1ccc([S+]([O-])Cc2ccc(Cl)cc2Cl)cn1.[Na+]` (centres undefined) the Activity (Rattus norvegicus [1]) was over 20 mmHg.
`O=C(O)c1ccc(SCCCCl)cn1` showed an Activity (Rattus norvegicus [1]) of over 20 mmHg.
Molecule `O=C([O-])c1ccc([S+]([O-])CCCc2ccccc2)cn1.[Na+]` (centres undefined) has an Activity (Rattus norvegicus [1]) of under 20 mmHg.
With `O=C([O-])c1ccc(SCc2ccc(F)cc2)cn1.[Na+]` the Activity (Rattus norvegicus [1]) was over 20 mmHg.
With `O=C([O-])c1ccc([S+]([O-])Cc2cccc(Br)c2)cn1.[Na+]` (centres undefined) the Activity (Rattus norvegicus [1]) was over 20 mmHg.
`CC(Sc1ccc(C(=O)O)nc1)c1cccc(C(F)(F)F)c1` (centres undefined) gave an Activity (Rattus norvegicus [1]) of over 40 mmHg.
